Converted amounts (≈) assume the structure as drawn. The source made the active and inactive calls. The calls are words filed in the database; no cut-off is given here.
What was measured:
[1] = tested on: Cryptococcus neoformans; experiment: Antifungal activity against Cryptococcus neoformans 32609 after 24 hrs by spectrophotometric analysis; type: functional; conditions: Cryptococcus neoformans, 32609, 24 h
How it was run: (§1)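 Broth microdilution in RPMI 1640, inoculum 5×10^3 CFU/mL, compounds from 6.4 mg/mL DMSO stocks, 35 ℃ for 24 h. Growth read as OD600; MIC80 taken as lowest concentration giving 80% growth inhibition. Triplicate.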

[2] = tested on: Trichophyton rubrum; experiment: Antifungal activity against Trichophyton rubrum Cmccftla after 24 hrs by spectrophotometric analysis; type: functional; how it was run: as §1
[3] = tested on: Candida parapsilosis; experiment: Antifungal activity against Candida parapsilosis 22019 after 24 hrs by spectrophotometric analysis; type: functional; conditions: Lodderomyces parapsilosis, 22019, 24 h; how it was run: as §1
[4] = tested on: Nannizzia gypsea; experiment: Antifungal activity against Microsporum gypseum Cmccfmza after 24 hrs by spectrophotometric analysis; type: functional; how it was run: as §1
[5] = tested on: Aspergillus fumigatus; experiment: Antifungal activity against Aspergillus fumigatus 07544 after 24 hrs by spectrophotometric analysis; type: functional; conditions: Aspergillus fumigatus, 07544, 24 h; how it was run: as §1
[6] = tested on: Nakaseomyces glabratus; experiment: Antifungal activity against Candida glabrata 537 after 24 hrs by spectrophotometric analysis; type: functional; conditions: Nakaseomyces glabratus, 537, 24 h; how it was run: as §1
[7] = tested on: Candida albicans; experiment: Antifungal activity against Candida albicans SC5314 after 24 hrs by spectrophotometric analysis; type: functional; conditions: SC5314, 24 h; how it was run: as §1
[8] = tested on: Candida albicans; experiment: Antibiofilm activity against Candida albicans SC5314 assessed inhibition of yeast-to-hypha morphological transition at 0.5 ug/ml after 3 hrs; type: functional, organism-based
How it was run: (§2)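 Yeast-to-hypha transition in YPD with 10% (v/v) FBS across compound concentrations; cell morphology photographed after 3 h at 37°C.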

[9] = tested on: Candida albicans; experiment: Antibiofilm activity against Candida albicans SC5314 assessed inhibition of yeast-to-hypha morphological transition at 0.2 to 2 ug/ml after 3 hrs; type: functional, organism-based; how it was run: as §2
[10] = tested on: Candida albicans; experiment: Antifungal activity against Candida albicans SC5314 after 48 hrs by spectrophotometric analysis; type: functional; conditions: SC5314, 48 h

Row | MIC80 [1] | MIC80 [2] | MIC80 [3] | MIC80 [4] | MIC80 [5] | MIC80 [6] | MIC80 [7] | MIC80 [10] | Compound | Activity [8] | inhibition [9]
1 | 4 µg/mL (≈ 5.67 µM) | 4 µg/mL (≈ 5.67 µM) | 8 µg/mL (≈ 11.3 µM) | 4 µg/mL (≈ 5.67 µM) | 8 µg/mL (≈ 11.3 µM) | 1 µg/mL (≈ 1.42 µM) | 8 µg/mL (≈ 11.3 µM) | – | CCC(C)n1ncn(-c2ccc(N3CCN(c4ccc(OCC5COC(Cn6cncn6)(c6ccc(Cl)cc6Cl)O5)cc4)CC3)cc2)c1=O (centres undefined) [ITRACONAZOLE] | – | –
2 | 8 µg/mL (≈ 18 µM) | 8 µg/mL (≈ 18 µM) | > 64 µg/mL | 16 µg/mL (≈ 36.1 µM) | > 64 µg/mL | > 64 µg/mL | 32 µg/mL (≈ 72.2 µM) | – | CC(C)(C)OC(=O)N1CCC(c2ccnc3c2C(=O)c2sc([N+](=O)[O-])cc2C3=O)CC1 | – | –
3 | 0.5 µg/mL (≈ 1.58 µM) | 1 µg/mL (≈ 3.16 µM) | 4 µg/mL (≈ 12.6 µM) | 1 µg/mL (≈ 3.16 µM) | 4 µg/mL (≈ 12.6 µM) | 4 µg/mL (≈ 12.6 µM) | 2 µg/mL (≈ 6.32 µM) | – | CCCCc1cnc2c(c1)C(=O)c1sc([N+](=O)[O-])cc1C2=O | – | –
4 | 4 µg/mL (≈ 11.9 µM) | 8 µg/mL (≈ 23.8 µM) | 8 µg/mL (≈ 23.8 µM) | 4 µg/mL (≈ 11.9 µM) | 32 µg/mL (≈ 95.1 µM) | 16 µg/mL (≈ 47.6 µM) | 8 µg/mL (≈ 23.8 µM) | – | O=C1c2cc([N+](=O)[O-])sc2C(=O)c2c(-c3ccccc3)ccnc21 | – | –
5 | 0.5 µg/mL (≈ 1.82 µM) | 1 µg/mL (≈ 3.65 µM) | 1 µg/mL (≈ 3.65 µM) | 0.5 µg/mL (≈ 1.82 µM) | 2 µg/mL (≈ 7.29 µM) | 1 µg/mL (≈ 3.65 µM) | 0.5 µg/mL (≈ 1.82 µM) | 0.5 µg/mL (≈ 1.82 µM) | Cc1cnc2c(c1)C(=O)c1sc([N+](=O)[O-])cc1C2=O | Active | inactive
6 | 32 µg/mL (≈ 74.1 µM) | 32 µg/mL (≈ 74.1 µM) | 32 µg/mL (≈ 74.1 µM) | 16 µg/mL (≈ 37 µM) | 64 µg/mL (≈ 148 µM) | 16 µg/mL (≈ 37 µM) | 32 µg/mL (≈ 74.1 µM) | – | O=C1c2cc([N+](=O)[O-])sc2C(=O)c2c(C(Br)Br)ccnc21 | – | –
7 | 4 µg/mL (≈ 12 µM) | 1 µg/mL (≈ 3.01 µM) | 4 µg/mL (≈ 12 µM) | 4 µg/mL (≈ 12 µM) | 8 µg/mL (≈ 24.1 µM) | 4 µg/mL (≈ 12 µM) | 2 µg/mL (≈ 6.02 µM) | – | CCOC(=O)c1ccnc2c1C(=O)c1sc([N+](=O)[O-])cc1C2=O | – | –
8 | 8 µg/mL (≈ 21.8 µM) | 16 µg/mL (≈ 43.7 µM) | 16 µg/mL (≈ 43.7 µM) | 16 µg/mL (≈ 43.7 µM) | 16 µg/mL (≈ 43.7 µM) | > 64 µg/mL | 16 µg/mL (≈ 43.7 µM) | – | COc1ccccc1-c1ccnc2c1C(=O)c1sc([N+](=O)[O-])cc1C2=O | – | –
9 | 2 µg/mL (≈ 6.13 µM) | 16 µg/mL (≈ 49 µM) | 4 µg/mL (≈ 12.3 µM) | 8 µg/mL (≈ 24.5 µM) | 16 µg/mL (≈ 49 µM) | 4 µg/mL (≈ 12.3 µM) | 4 µg/mL (≈ 12.3 µM) | – | O=C1c2cc([N+](=O)[O-])sc2C(=O)c2c(-c3ccco3)ccnc21 | – | –

More lines, now with the values behind:

Row | Compound | MIC80 [1] | MIC80 [2] | MIC80 [3] | MIC80 [4] | MIC80 [5] | MIC80 [6] | MIC80 [7] | MIC80 [10] | Activity [8] | inhibition [9]
10 | CC(C)(C)OC(=O)/C=C/c1ccnc2c1C(=O)c1sc([N+](=O)[O-])cc1C2=O | 4 µg/mL (≈ 10.4 µM) | 8 µg/mL (≈ 20.7 µM) | 32 µg/mL (≈ 82.8 µM) | 4 µg/mL (≈ 10.4 µM) | 32 µg/mL (≈ 82.8 µM) | > 64 µg/mL | 16 µg/mL (≈ 41.4 µM) | – | – | –
11 | O=C1c2cc([N+](=O)[O-])sc2C(=O)c2c(-c3ccccc3[N+](=O)[O-])ccnc21 | 4 µg/mL (≈ 10.5 µM) | 16 µg/mL (≈ 42 µM) | > 64 µg/mL | 8 µg/mL (≈ 21 µM) | 64 µg/mL (≈ 168 µM) | > 64 µg/mL | 16 µg/mL (≈ 42 µM) | – | – | –
12 | CCc1cnc2c(c1)C(=O)c1sc([N+](=O)[O-])cc1C2=O | 0.25 µg/mL (≈ 0.867 µM) | 0.5 µg/mL (≈ 1.73 µM) | 1 µg/mL (≈ 3.47 µM) | 0.25 µg/mL (≈ 0.867 µM) | 2 µg/mL (≈ 6.94 µM) | 1 µg/mL (≈ 3.47 µM) | 0.5 µg/mL (≈ 1.73 µM) | – | – | –
13 | Cc1ccnc2c1[C@H](O)c1sc([N+](=O)[O-])cc1[C@@H]2O (relative stereo) | 4 µg/mL (≈ 14.4 µM) | 2 µg/mL (≈ 7.19 µM) | 8 µg/mL (≈ 28.7 µM) | 8 µg/mL (≈ 28.7 µM) | 16 µg/mL (≈ 57.5 µM) | 2 µg/mL (≈ 7.19 µM) | 2 µg/mL (≈ 7.19 µM) | – | – | –
14 | O=C1c2ccccc2-c2nccc3ccnc1c23 [SAMPANGINE] | 2 µg/mL (≈ 8.61 µM) | 16 µg/mL (≈ 68.9 µM) | 4 µg/mL (≈ 17.2 µM) | > 64 µg/mL | 16 µg/mL (≈ 68.9 µM) | 16 µg/mL (≈ 68.9 µM) | 0.5 µg/mL (≈ 2.15 µM) | – | – | –
15 | CCCc1cnc2c(c1)C(=O)c1sc([N+](=O)[O-])cc1C2=O | 0.5 µg/mL (≈ 1.65 µM) | 1 µg/mL (≈ 3.31 µM) | 4 µg/mL (≈ 13.2 µM) | 1 µg/mL (≈ 3.31 µM) | 4 µg/mL (≈ 13.2 µM) | 4 µg/mL (≈ 13.2 µM) | 2 µg/mL (≈ 6.62 µM) | – | – | –
16 | CC(C)(C)c1cnc2c(c1)C(=O)c1sc([N+](=O)[O-])cc1C2=O | 1 µg/mL (≈ 3.16 µM) | 1 µg/mL (≈ 3.16 µM) | 4 µg/mL (≈ 12.6 µM) | 1 µg/mL (≈ 3.16 µM) | 4 µg/mL (≈ 12.6 µM) | 4 µg/mL (≈ 12.6 µM) | 2 µg/mL (≈ 6.32 µM) | – | – | –
17 | O=Cc1ccnc2c1C(=O)c1sc([N+](=O)[O-])cc1C2=O | 8 µg/mL (≈ 27.8 µM) | 1 µg/mL (≈ 3.47 µM) | 8 µg/mL (≈ 27.8 µM) | 2 µg/mL (≈ 6.94 µM) | 16 µg/mL (≈ 55.5 µM) | 0.125 µg/mL (≈ 0.434 µM) | 4 µg/mL (≈ 13.9 µM) | – | – | –
18 | Cc1ccnc2c1[C@H](O)c1sc([N+](=O)[O-])cc1[C@H]2O (relative stereo) | > 64 µg/mL | > 64 µg/mL | > 64 µg/mL | > 64 µg/mL | > 64 µg/mL | > 64 µg/mL | > 64 µg/mL | – | – | –

From ChEMBL document CHEMBL4138161, “Discovery of simplified sampangine derivatives as novel fungal biofilm inhibitors” (Eur J Med Chem, 2018)
